Usually IC50 stands for the point on the concentration scale where inhibition reaches its midpoint.

The values below come from ChEMBL document CHEMBL2380219, “Physalin A induces apoptotic cell death and protective autophagy in HT1080 human fibrosarcoma cells” (J Nat Prod, 2013).

Data set [1] relates to HT-1080. Nature of the data set: Cytotoxicity against human HT1080 cells assessed as growth inhibition after 24 hrs by MTT assay. Type of data set: functional, cell-based. The following applies: HT-1080, 24 h. (In general: Tetrazolium assays rely on reduction of a dye to a coloured formazan, in cell work by metabolically active cells.)
Data set [2] concerns PBMC. Nature of the data set: Cytotoxicity against human PBMC at 40 to 80 uM after 24 to 48 hrs by MTT assay. The data set is classed as cell-based. In short, it runs like this: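 hPBMC from fresh blood of three healthy male volunteers, isolated on Ficoll-Hypaque (1.077 g/mL) at 900g for 30 min and washed, then seeded in complete RPMI-1640. Exposed to 10–80 μM for 24 and 48 h, with DMSO below 0.05%. MTT was read at 492 nm after formazan in DMSO. Inhibition % = (control−sample)/(control−blank)×100; mean ± SD, three independent experiments.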

Turning to `O=c1[nH]cc(F)c(=O)[nH]1` [FLUOROURACIL], the IC50 in data set [1] was 70.8 µM. For the same compound, in data set [2], the Activity entry is given as “Non-toxic”.
On the same counts, the results for `CC(=O)O[C@H]1C(=O)[C@@]2(C)[C@H]([C@H](OC(=O)c3ccccc3)[C@]3(O)C[C@H](OC(=O)[C@H](O)[C@@H](NC(=O)c4ccccc4)c4ccccc4)C(C)=C1C3(C)C)[C@]1(OC(C)=O)CO[C@@H]1C[C@@H]2O` [PACLITAXEL] are 6 µM and “Non-toxic”.
